Assays:
[1] = biological target: T1, 5-hydroxytryptamine receptor 2A (Homo sapiens, UniProt P28223); assay: Displacement of [3H]ketanserin from cloned human 5HT2A receptor in […] cells; format: cell-based
How it was run: (§1)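 […] cells stably transfected with cloned receptor: hD4 (D4.2 subtype) with [3H]spiperone, h5-HT2A with [3H]ketanserin. Non-specific binding was defined with methysergide. Ki came from Cheng–Prusoff conversion and is the mean of at least two independent determinations ± SEM.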

[2] = biological target: T2, D(4) dopamine receptor (Homo sapiens, UniProt P21917); assay: Displacement of [3H]spiperone from cloned human dopamine D4.2 receptor in […] cells; format: cell-based; how it was run: as §1
T2 sequence (P21917 whole entry): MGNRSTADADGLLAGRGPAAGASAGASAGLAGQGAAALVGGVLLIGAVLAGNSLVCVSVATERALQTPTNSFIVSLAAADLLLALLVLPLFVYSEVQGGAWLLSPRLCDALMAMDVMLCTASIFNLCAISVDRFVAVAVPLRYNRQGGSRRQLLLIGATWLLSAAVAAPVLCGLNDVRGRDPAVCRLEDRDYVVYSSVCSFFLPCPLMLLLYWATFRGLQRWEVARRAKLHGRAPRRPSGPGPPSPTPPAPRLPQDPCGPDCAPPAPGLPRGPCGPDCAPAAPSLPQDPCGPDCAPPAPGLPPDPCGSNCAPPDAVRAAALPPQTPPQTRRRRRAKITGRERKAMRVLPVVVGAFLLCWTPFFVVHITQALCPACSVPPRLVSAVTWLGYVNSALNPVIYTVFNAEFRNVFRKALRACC

[3] = biological target: T3, D(2) dopamine receptor (Homo sapiens, UniProt P14416); assay: Displacement of [3H]spiperone from human dopamine D2(short) receptor in rat pituitary GH4C1 cells; format: cell-based, Pituitary gland cell
T3 sequence (P14416 whole entry, canonical isoform): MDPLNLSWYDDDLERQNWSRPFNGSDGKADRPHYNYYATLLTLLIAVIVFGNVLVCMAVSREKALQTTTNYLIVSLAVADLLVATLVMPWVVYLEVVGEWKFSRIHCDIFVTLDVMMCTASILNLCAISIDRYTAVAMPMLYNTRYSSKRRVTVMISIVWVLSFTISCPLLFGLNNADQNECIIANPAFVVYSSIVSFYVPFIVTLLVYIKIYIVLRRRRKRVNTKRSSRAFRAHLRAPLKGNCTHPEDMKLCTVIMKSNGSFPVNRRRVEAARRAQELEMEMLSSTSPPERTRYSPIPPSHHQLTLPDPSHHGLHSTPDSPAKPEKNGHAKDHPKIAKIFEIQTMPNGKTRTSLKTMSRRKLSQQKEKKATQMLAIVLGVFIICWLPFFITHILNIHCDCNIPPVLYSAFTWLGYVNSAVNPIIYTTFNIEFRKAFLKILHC
How it was run: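 Rat pituitary GH4C1 cells stably expressing cloned hD2 (short isoform), with [3H]spiperone displacement. Non-specific binding was defined with […]. Ki was calculated by Cheng–Prusoff transformation.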

[4] = biological target: T4, Adrenergic receptor alpha-1 (Rattus norvegicus, UniProt P15823+P23944+P43140); assay: Displacement of 7-methoxy-[3H]prazosin from adrenergic alpha-1 receptor in rat frontal cortex tissue; format: tissue-based
T4 sequence (P15823 whole entry): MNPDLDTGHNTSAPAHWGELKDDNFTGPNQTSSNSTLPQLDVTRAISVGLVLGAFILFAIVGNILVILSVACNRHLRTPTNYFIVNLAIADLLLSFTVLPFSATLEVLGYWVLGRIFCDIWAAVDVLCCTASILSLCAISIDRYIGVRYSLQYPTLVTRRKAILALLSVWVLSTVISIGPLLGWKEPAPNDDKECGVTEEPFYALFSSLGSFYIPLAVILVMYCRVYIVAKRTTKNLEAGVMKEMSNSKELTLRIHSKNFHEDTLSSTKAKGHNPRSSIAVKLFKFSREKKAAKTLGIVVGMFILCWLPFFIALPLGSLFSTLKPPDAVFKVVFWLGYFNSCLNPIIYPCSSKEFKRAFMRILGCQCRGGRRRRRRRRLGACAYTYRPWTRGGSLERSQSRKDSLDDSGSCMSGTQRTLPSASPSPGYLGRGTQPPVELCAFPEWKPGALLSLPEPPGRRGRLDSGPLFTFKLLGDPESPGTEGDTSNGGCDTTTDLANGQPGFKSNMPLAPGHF
T4 sequence (P23944 whole entry): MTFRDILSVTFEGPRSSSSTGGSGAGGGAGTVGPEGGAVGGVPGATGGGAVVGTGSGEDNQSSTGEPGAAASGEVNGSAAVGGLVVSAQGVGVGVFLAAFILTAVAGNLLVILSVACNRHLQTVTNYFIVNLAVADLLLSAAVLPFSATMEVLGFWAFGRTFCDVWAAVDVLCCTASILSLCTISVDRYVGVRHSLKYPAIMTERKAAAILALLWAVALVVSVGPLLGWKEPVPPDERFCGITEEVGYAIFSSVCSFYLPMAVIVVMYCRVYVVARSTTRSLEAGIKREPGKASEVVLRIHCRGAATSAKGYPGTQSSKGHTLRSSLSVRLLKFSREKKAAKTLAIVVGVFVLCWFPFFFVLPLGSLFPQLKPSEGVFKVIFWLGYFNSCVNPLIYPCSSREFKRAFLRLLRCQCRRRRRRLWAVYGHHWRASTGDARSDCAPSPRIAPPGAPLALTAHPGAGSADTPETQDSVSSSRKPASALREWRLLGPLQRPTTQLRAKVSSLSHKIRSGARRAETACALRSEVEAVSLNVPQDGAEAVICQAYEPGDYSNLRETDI
T4 sequence (P43140 whole entry): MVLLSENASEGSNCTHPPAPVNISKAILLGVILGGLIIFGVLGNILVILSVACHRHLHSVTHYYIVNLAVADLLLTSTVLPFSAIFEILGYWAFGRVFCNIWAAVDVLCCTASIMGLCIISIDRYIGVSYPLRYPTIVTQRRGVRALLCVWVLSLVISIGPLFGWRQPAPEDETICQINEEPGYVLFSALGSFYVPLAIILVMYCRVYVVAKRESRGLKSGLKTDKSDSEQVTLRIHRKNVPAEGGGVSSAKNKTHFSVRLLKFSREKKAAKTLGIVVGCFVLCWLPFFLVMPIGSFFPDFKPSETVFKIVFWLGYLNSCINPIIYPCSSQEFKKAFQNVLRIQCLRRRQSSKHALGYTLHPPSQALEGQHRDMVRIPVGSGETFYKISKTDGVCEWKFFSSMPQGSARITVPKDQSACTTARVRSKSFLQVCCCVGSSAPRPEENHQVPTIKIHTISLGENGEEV
How it was run: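 Rat frontal cortex tissue as receptor source, with 7-methoxy-[3H]prazosin as radioligand. Non-specific binding was defined with […]. Ki was obtained by Cheng–Prusoff transformation and reported as the mean of at least two independent determinations ± SEM.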

[5] = biological target: T3, D(2) dopamine receptor; assay: Inhibitory activity against human dopamine D2(short) receptor in rat pituitary GH4C1 cells at 100 nM; format: cell-based; conditions: Pituitary gland cell
[6] = biological target: T5, Adrenergic receptor alpha-1 (Rattus norvegicus) (UniProt P15823+P23944+P43140); assay: Inhibitory activity against adrenergic alpha1 receptor in rat frontal cortex tissue at 100 nM; format: tissue-based
[7] = biological target: T1, 5-hydroxytryptamine receptor 2A; assay: Inhibitory activity against cloned human 5HT2A receptor in […] cells at 100 nM; format: cell-based
[8] = biological target: T5, Adrenergic receptor alpha-1 (Rattus norvegicus); assay: Inhibitory activity against adrenergic alpha-1 receptor in rat frontal cortex tissue at 1 uM; format: tissue-based

T1 sequence (P28223 whole entry): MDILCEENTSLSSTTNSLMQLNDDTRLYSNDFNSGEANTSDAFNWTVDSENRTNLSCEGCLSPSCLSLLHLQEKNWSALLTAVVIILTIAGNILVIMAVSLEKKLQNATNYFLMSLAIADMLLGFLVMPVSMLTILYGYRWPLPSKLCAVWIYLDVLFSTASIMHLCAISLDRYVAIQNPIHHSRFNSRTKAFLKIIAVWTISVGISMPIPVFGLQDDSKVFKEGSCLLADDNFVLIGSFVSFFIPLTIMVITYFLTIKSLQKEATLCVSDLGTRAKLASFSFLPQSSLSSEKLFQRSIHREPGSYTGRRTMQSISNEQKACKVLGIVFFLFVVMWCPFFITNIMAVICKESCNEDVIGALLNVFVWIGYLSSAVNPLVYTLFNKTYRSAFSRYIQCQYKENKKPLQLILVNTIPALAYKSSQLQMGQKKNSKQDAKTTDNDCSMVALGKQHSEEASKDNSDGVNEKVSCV

Row | Ki [1] | Ki [2] | Ki [3] | Ki [4] | inhibition [5] | inhibition [6] | inhibition [7] | inhibition [8] | Compound
1 | 0.014 µM | 0.005 µM | 1.5 µM | 0.42 µM | – | – | – | – | O=C(N[C@H]1CCN(Cc2ccc(F)cc2)C1)c1ccc(-c2cccs2)cc1
2 | 5.6 µM | 0.052 µM | 0.5 µM | 1.2 µM | – | – | – | – | O=C(N[C@H]1CCN(Cc2ccc(OC(F)(F)F)cc2)C1)c1cccc(-c2cccs2)c1
3 | 0.74 µM | 0.021 µM | 1.3 µM | 0.36 µM | – | – | – | – | O=C(N[C@H]1CCN(Cc2ccc(C(F)(F)F)cc2)C1)c1cccc(-c2cccs2)c1
4 | 0.61 µM | 0.004 µM | 0.06 µM | 0.08 µM | – | – | – | – | Cc1ccc(CN2CC[C@H](NC(=O)c3cccc(-c4cccs4)c3)C2)cc1
5 | 1.1 µM | 0.016 µM | 0.23 µM | 0.22 µM | – | – | – | – | O=C(N[C@H]1CCN(Cc2ccc(Cl)cc2)C1)c1cccc(-c2cccs2)c1
6 | 0.022 µM | 0.015 µM | 29 µM | 5 µM | – | – | – | – | O=C(N[C@H]1CCN(Cc2ccc(Cl)c(Cl)c2)C1)c1ccc(-c2cccs2)cc1
7 | – | 0.022 µM | – | – | 0% | 0% | 76% | – | O=C(N[C@H]1CCN(Cc2cccc(C(F)(F)F)c2)C1)c1ccc(-c2cccs2)cc1
8 | 0.016 µM | 0.014 µM | 18 µM | 10 µM | – | – | – | – | O=C(N[C@H]1CCN(Cc2ccc(F)c(F)c2)C1)c1ccc(-c2cccs2)cc1
9 | – | 0.033 µM | 38 µM | 6.9 µM | – | – | 89% | – | O=C(N[C@H]1CCN(Cc2ccccc2F)C1)c1ccc(-c2cccs2)cc1
10 | 0.13 µM | 0.014 µM | – | – | 7% | – | – | 2% | O=C(N[C@H]1CCN(Cc2ccc(C(F)(F)F)cc2)C1)c1ccc(-c2cccs2)cc1
11 | 0.14 µM | 0.078 µM | – | 16 µM | 7% | – | – | – | O=C(N[C@H]1CCN(Cc2ccc(OC(F)(F)F)cc2)C1)c1ccc(-c2cccs2)cc1
12 | 0.0018 µM | – | – | – | – | – | – | – | O=C(N[C@H]1CCN(Cc2ccccc2)C1)c1ccc(-c2cccs2)cc1
13 | 0.022 µM | 0.014 µM | 4.46 µM | 0.92 µM | – | – | – | – | COc1cccc(CN2CC[C@H](NC(=O)c3ccc(-c4cccs4)cc3)C2)c1
14 | – | 0.007 µM | 1.8 µM | 0.4 µM | – | – | 89% | – | O=C(N[C@H]1CCN(Cc2ccc3c(c2)OCO3)C1)c1ccc(-c2cccs2)cc1
15 | 0.46 µM | – | – | – | – | – | – | – | O=C(N[C@H]1CCN(Cc2ccccc2)C1)c1cccc(-c2cccs2)c1

— ChEMBL document CHEMBL1141940, “N-[(3S)-1-benzylpyrrolidin-3-yl]-(2-thienyl)benzamides: human dopamine D4 ligands with high affinity for the 5-HT2A receptor” (Bioorg Med Chem Lett, 2005)
